Test results: the EternaBench riboswitch data

System: MS2 coat protein
Test: apparent Kd, MS2 coat protein; higher = weaker binding; RNA-MaP array; FMN 200 µM where present
How it was run: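 Designs were transcribed by stalled E. coli RNA polymerase on Illumina sequencing-chip clusters. They were titrated with SNAP-549-labelled MS2 coat protein from 0.7 or 1.5 nM, doubling to 3 µM, in 100 mM Tris-HCl pH 7.5, 80 mM KCl, 4 mM MgCl2, BSA, DTT, yeast tRNA and Tween-20, without and then with constant ligand. The apparent Kd is the median of filtered per-cluster fits after normalisation of green signal to red-channel RNA signal and control-cluster median Fmax.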

[1] = designed as: ON switch for flavin mononucleotide, no ligand
[2] = ligand present: flavin mononucleotide, designed as: ON switch for flavin mononucleotide
[3] = designed as: OFF switch for flavin mononucleotide, no ligand
[4] = ligand present: flavin mononucleotide, designed as: OFF switch for flavin mononucleotide

Sequence	apparent Kd [1] [nM]	apparent Kd [2] [nM]	apparent Kd [3] [nM]	apparent Kd [4] [nM]
GAUUAACAUGAGGAUCACCCAUGUCGUUUUAUGGGAGGAUAUACGUGGACCGUAGUCCGCGUAGAAGGCCUAAUUG	125	30.4	–	–
UAUAUUAUUAUAGGAUAUGGAUAUGAUGCAUAUCCAGAAGGGUGAUUAUAAUAUUUUCUGUACAUGAGGAUCACCCAUGUUUAG	134	32.5	–	–
ACUUCUAAGCAGAAGGCAGUCAUAGCAUUCGUCAUGUAGACAUGAGGAUCACCCAUGUAUAGUGCUGAGGAUAUGCUUGGAUAG	–	–	11.8	10.7
UUUCAGUCAGGAUAUCGUUAAUUUAAUUGUUUGUUUUAGUUCGAGAAGGGACAUGAGGAUCACCCAUGUAAUUU	–	–	33.1	51.3
AACGUGGCAAAGGAUAUCCACACGGCAAAGCCGGGAGAAGGUUGCACAUGAGGAUCACCCAUGUGAACCAAACA	–	–	14.9	17.8
GUCAGCUCGUGAGGAUAUACAACACUGCUUCGGCAGUGUAUUAAGAUCACAUGAGGAUCACCCAUGUAGAAGGCACGAGCUGAU	–	–	42.1	832
ACGUGACGGAGCGCGAGUGGACGGAGAAGGCAGACAUGAGGAUCACCCAUGUGAGCCUGCUAUUCUGAGGAUAUCCGUCCGCAC	–	–	32.5	203
GUGCUGCAACGGUGCACGAGACAUGAGGAUCACCCAUGUGACAGAAGGGACUUGUUAAAGGUAGGUCAGGAUAUGUCUUAAAAG	191	53.1	–	–
AAGUCAGCAGGAUAUGCGAUGUUGGGCUAGGUAGCGUGACCACAUGAGGAUCACCCAUGUAGAAGGGCUGGCUA	–	–	33.4	34.4
AAACACGGACAUGAGGAUCACCCAUGUGGCGAAAGCCUUGGGAGAAGGCCGUAUGCAAAGCAUACGGAGGAUAUCCAUACCGUG	18.1	6.34	–	–
UUAUGAGAGCAGGAUAUCUUAUUUUUUUUUUAUAGAGAAGGGCUCACAUGAGGAUCACCCAUGUGGUCCUAGAU	–	–	32.5	52.5
UCGCGGGAGCAGAAGGGAUAGGCCUAUUGUCGUGGAGUCUACACUUAACAUGAGGAUCACCCAUGUCAGGAUAUGCCCACGCGA	–	–	8.8	10.6
UGGUACAACGGAGGAUAUCAUGUAAAUACAUGAGGAUCACCCAUGUCGUACGAGAGUACGGAGAUUGAGAAGGCCGUUGUACCU	25.7	16.1	–	–
AUCAGCUGGUCAGGAUAUACGUCACUGCGUCAGCAGUGUGGUAAGAUCACAUGAGGAUCACCCAUGUAGAAGGGACGAGCUGAU	–	–	14.5	286
AAUAAACUCACAGGAUAUAGCAUCGACGUUGCGAACUUAGCGACGUCGAUGCUAGAAGGGUGAAAACAUGAGGAUCACCCAUGU	30.9	13.4	–	–
UCGAACGGAAACAAAGUCGAUAGACAUGAGGAUCACCCAUGUAAGGAUAUGCCUACUAAAAGUAGGCAGAAGGUACGCGUUCGA	–	–	18.9	28.1
AACACGAGAGGUGUUAUCUAACCACAUGAGGAUCACCCAUGUAAGGAUAUCGCGGCUAUCGGCAUCGAGAAGGUACAGGGUGCA	–	–	44.1	93.6
AAUUUACAUGAGGAUCACCCAUGUGAGGAUAUAUAUAUAUGUUUGUUAUUGCGUGUGUGUAGAAGGCGCGUGAU	–	–	17.6	16.3
AAACAAAGGUGGAAACGGGAACCACAUGAGGAUCACCCAUGUAAGGAUAUCGACCAGCGGUGCGGCGAGAAGGUACAUAGGAAC	–	–	20.3	29.7
UGGUCGCGAGGAUAUACAUGAGGAUCACCCAUGUUUGAGCGCCAUCCGUUCGGCUCGUGUAGAAGGUGCACACA	–	–	21.9	19.9
GCGCAUUUUAGAUUUAUAUAAUUUUCAGAAGGUGAAUAGUCGACAUGAGGAUCACCCAUGUAUUUCAAGGAUAUGAUUUAGCGC	68.6	13	–	–
UCCACUGCUGAGAAGGGAUACGUCUGGUUCGCAUCAGGAUAUCGAUACAGUGCAGCAUGAGGACAUGAGGAUCACCCAUGUGUC	21.6	19.3	–	–
UUUAUGUCAGGAUAUACAUGAGGAUCACCCAUGUAUAUCUUAAAGUAUACAUGGAAAUGUAGAAGGGACGUCCU	–	–	15.1	17.1
GGAUUACAUGAGGAUCACCCAUGUGAGGAUAUCGAUGUCCUCAAUGAAGUGCGGGACUCGAGAAGGCACUUGGA	–	–	78.5	108
UGAUAGGACAGAGGAUAUACGUCCUAGAGAUACUAGGAAAGUUUCCUCACAUGAGGAUCACCCAUGUAGAAGGCUGUCCUAUCU	–	–	19	472
UUUAAUUAGUAGAAGGACGGAGAGUAAGAAGUCGUAGGAUAUACAUAAGACAUGAGGAUCACCCAUGUGUGUAUGUUGGGUAGG	–	–	6.57	7.72
UCAUUUACCACAGGAUAUAUUCAUAUACAGUUGUUUGGCUCUUACAUAUUAAUAGAAGGGUGCAACAUGAGGAUCACCCAUGUA	274	191	–	–
UCCUGGCGAGGAUAUACAAAGUUUUUCACGUUUUGUUACGAACAUGAGGAUCACCCAUGUAGAAGGUGCUACUG	–	–	116	103

Sequence	apparent Kd [1] [nM]	apparent Kd [2] [nM]	apparent Kd [3] [nM]	apparent Kd [4] [nM]
UGUAUGGACAGAGGAUAUACAGAUAGGAUCUACUAUCAAACAAUCCUCACAUGAGGAUCACCCAUGUAGAAGGCUGUCCAUACU	–	–	105	809
ACUCGAUUUUUGGGUUUACUAUAUGAGGAUAUCAUACAUCUAUACAUGAGGAUCACCCAUGUUACUGAGAAGGCAUAUAUAAUA	17.3	6.77	–	–
UUUAAACAUGAGGAUCACCCAUGUUUUUUUAUGGGAGGAUAUCUAAGUUAAUUAUAUUAAGGAGAAGGCCUAUUUU	146	26.7	–	–
CGUGCGUAUGUGAGGAUAUGCUGGUCCUUGGAUCGGCAGAAGGCACAUGAGGAUCACCCAUGUGGUGUCGUCCA	–	–	85.8	64.5
CUUUUGUGAGGAUAUUCGUAGUAGGGUCAUGGUACUAUUACGGAGAAGGCACAUGAGGAUCACCCAUGUUCCUU	–	–	15.4	45.1
AUAUUUGUGUAGAAGGUACGUGAUUAGUCAAAGUAAGGAUAUACUGACAUGAGGAUCACCCAUGUUUAAAUAGUUAAAUGUUCU	10.9	8.01	–	–
AGAAAACAUGAGGAUCACCCAUGUCAAGCUAAUCAAGGAUAUGGGUCGGGAAAUCCCGCACCAGAAGGUGAAAUGC	123	24.5	–	–
AAGAAAGAAACAUAGGAUAUCAAGGAUAUAACAUGAGGAUCACCCAUGUAAAUACGAAAGUAUAAUGAGAAGGAUGGAUGAUCUUC	86.1	122	–	–
AGUAGAUCAGGAUAUACAUAAAUGAUAAUUAUGUAAAUUCUACAUGAGGAUCACCCAUGUAGAAGGGAUCUACA	–	–	14.4	14
ACAUGCAUAGCGAUAUGAUCGAGAGAUCAUGUCGCUAAAAUUAGAAGGACAUGAGGAUCACCCAUGUAGGAUAUGGGAGCAUGA	39.9	10.3	–	–
CCUCGACAUGAGGAUCACCCAUGUCAGGAUAUUGUGUCUCGGGUUUUUUACCGUUAGGCAAGAAGGGAUGUGUG	–	–	22.1	23.2
AUAUGAUAGAUAGGAUAUACUAUGGUUGAAGAAGUAGAAGGAUCAAUAGGGAAAUGUACAUGAGGAUCACCCAUGUUAUGGAUU	29.7	26.9	–	–
UUUUUACUUGCAGGAUAUGGAGACAUGAGGAUCACCCAUGUAUGAUAAGCUAAAUUAUGCUGUGGCCAGAAGGGUAUUAUUCUU	63.2	57.4	–	–
GAGUGACAUGAGGAUCACCCAUGUGAGGAUAUCGGACGGACCUUGUUGGCUUCCGCCGCGAGAAGGCACAUCGG	–	–	201	45
AGUGCCUCGAGAGGAUAUAACAUGAGGAUCACCCAUGUAACAGAGGUGGAAACACCUCUGAAAUGUUAGAAGGCUCGAGGCACA	–	–	40.7	53.2
GGAGCCGGCACCGAGGAUAUUCAUAUUAAAACAUGAGGAUCACCCAUGUAGCUCGAAAGAGCUUGGGAGAAGGCGGAUCGGCUCG	840	43.1	–	–
GAGAAGUCAGGAUAUGCAUGGCGGGACUUGCGUCGUGGCGUGCAGAAGGGACAUGAGGAUCACCCAUGUAAAGG	–	–	143	265
CCCACGAAAGUCGAACGAUGAUGGAGAAGGACAAUAACAUGACAUGAGGAUCACCCAUGUGCCAUGUAGGAUAUCCAUCAUGGG	–	–	7.49	6.78
GCAUGAAAUGUGAGGAUAUACCUCUGGAUACAUAGGUAGAAGGCACAUGAGGAUCACCCAUGUCCUAAACAUGC	–	–	34.7	42.2
UUUGUAAUGUCAGGAUAUAUUAUAAGUCAGACUGUAGAAGGGAUAAUUAUACUCAUGUACAUGAGGAUCACCCAUGUUAAAUAU	97.1	53.2	–	–
AGAAGUUUGUAGAAGGACGACUAAUUUGUAUUCGUAGGAUAUACUAUUUACAUGAGGAUCACCCAUGUUUUUAUGGAACAAUGU	–	–	11.9	17.2
UUCAUGUGAGGAUAUGUGUACUGUUUUUUGUUUAGAUGUACACAGAAGGCACAUGAGGAUCACCCAUGUAGUAC	–	–	49.5	20.4
GUCGGAAACGACAAUGAUAGGACUGAGGAUAUACAUAAAUAAUCCUCUACAUGAGGAUCACCCAUGUAGAAGGCAGUCCUAUCU	–	–	19	24.6
CCAGAUAUGUGAGGAUAUAUAGUGGAAUACACUAUAGAAGGUAUGUGAGAACAUGAGGAUCACCCAUGUCAUUGGUUAUCUGGA	29.7	35.6	–	–
ACAUGAGGAUCACCCAUGUAGAAUGAAGAAGGUAGAUACUUGAGGAUCACCCAUGUACAUGGGACUAAGGAUAUUCUAAUAAUU	144	105	–	–
ACAUGCAAGUAGAAGGUCGGAUAUUUUGAUAACGAAGGAUAUACAGAAUCAUAUCCACAUGAUAACAUGAGGAUCACCCAUGUA	–	–	15.2	15
AUCAGCUCGGCAGGAUAUACAUCACUGCUUCGGCAGUGUAUUAAGAUCACAUGAGGAUCACCCAUGUAGAAGGGCCGAGCUGAU	–	–	34.1	389
